Results gathered from unrelated publications.
Lines come from different studies, so protocols differ.
Target: SRSF protein kinase 2 (SRPK2, Homo sapiens, UniProt P78362)

CN(C)C(=O)Cn1cc(-c2nc(C3(c4ccc(-c5cnc(N)nc5)cc4)CC3)no2)cn1  remaining binding (cell-free assay, competition with immobilised ligand; 1 µM): 91%
C[C@@H]1CCN(c2nccc(-c3cnn4ncccc34)n2)C1  remaining binding (binding; 1 µM): 100%
COc1cnc(Nc2cccc(S(N)(=O)=O)c2)nc1N1CCN(c2ccccc2)CC1  remaining binding (binding, competition with immobilised ligand; 1 µM): 87%
CCOC(=O)c1cc2cc(-c3cc(C(=O)NCc4ccc(C(=O)O)cc4)nn3C)ccc2[nH]1  remaining binding (cell-free assay, competition with immobilised ligand; 0.1 µM): 100%
O=C(c1ccc(Nc2ncc(Cl)c(-c3cc4ccccc4s3)n2)cc1)N1CCC(N2CCCC2)CC1  remaining binding (binding, competition with immobilised ligand; 1 µM): 99%
N[C@@H]1CCN(c2nccc(-c3cnn4ncccc34)n2)C1  remaining binding (binding; 1 µM): 100%
O=C(NCC1CCOCC1)c1n[nH]cc1NC(=O)c1c(F)cccc1F  remaining binding (binding, competition with immobilised ligand; 1 µM): 84%
F[C@@H]1CCN(c2nccc(-c3cnn4ncccc34)n2)C1  remaining binding (binding; 1 µM): 80%
COc1cnc(Nc2cccc(S(N)(=O)=O)c2)nc1N1CCN(c2ccccc2)C(=O)C1  remaining binding (binding, competition with immobilised ligand; 1 µM): 89%
C[C@@H]1CN(c2cc(-c3nn(C)c4ccc(OC5(C)CC5)cc34)ncn2)C[C@H](C)O1  remaining binding (cell-free assay, competition with immobilised ligand; 1 µM): 88%
CC1CCCN1c1nccc(-c2cnn3ncccc23)n1 (stereo not drawn)  remaining binding (binding; 1 µM): 100%
COc1ncc2cc3ccccc3nc2c1C#N  remaining binding (cell-free assay, competition with immobilised ligand; 5 µM): 100%
CS(=O)(=O)N1CCCC(NC(=O)[C@H](CCC2CCCCC2)NC(=O)c2ccc(CNC(=O)c3cnc4ccccn34)cc2)C1 (stereo partly drawn)  remaining binding (cell-free assay, competition with immobilised ligand; 0.1 µM): 83%
O=C(c1ccc(Nc2ncc(Cl)c(-c3ccc(Cl)s3)n2)cc1)N1CCC(N2CCCC2)CC1  remaining binding (binding, competition with immobilised ligand; 1 µM): 89%
COc1ccnn2ncc(-c3ccnc(N(C)C)n3)c12  remaining binding (binding; 1 µM): 100%
Cc1nc(N2CC[C@@H](O)C2)ncc1-c1cc(C(F)(F)F)cc2[nH]ncc12  remaining binding (binding, competition with immobilised ligand; 1 µM): 100%
O=C(NCCCN1CCOCC1)c1ccc(Nc2nccc(-c3cc4ccccc4s3)n2)cc1  remaining binding (binding, competition with immobilised ligand; 1 µM): 99%
C[C@@H](c1ccc(-n2cnc3c(N)ncnc32)cc1)N1CCc2nn(C)c(Cc3ccccc3)c2C1=O  remaining binding (binding, competition with immobilised ligand; 0.1 µM): 83%
FC(F)(F)Oc1cccc(-c2cnc3ccc(-c4ccncc4)nn23)c1  remaining binding (binding, competition with immobilised ligand; 5 µM): 66%
CN(C)c1nccc(-c2cnn3ncccc23)n1  remaining binding (binding; 1 µM): 100%
N#Cc1ccc(Nc2ccc3[nH]c(=O)[nH]c3c2)c(Cl)c1  remaining binding (cell-free assay, competition with immobilised ligand; 1 µM): 100%
